# Screening data deposited in PubChem by Sanford-Burnham Center for Chemical Genomics.
# The list is not random: actives were taken first. Their share in the collection is about 1.2%.
# HKDC1 inhibitor: blocks human hexokinase HKDC1 activity. recombinant HKDC1, G6PDH/diaphorase resazurin coupled fluorescence. inhibition, % at 20 µM. 340,000 tested, 0.16% active. AID 493160;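 active = inhibition above about 35% when tested at 20 µM, limit read from the data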;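 note: plate controls were DMSO wells with enzyme for no effect and DMSO wells lacking enzyme for full effect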
# Target sequence (Q2TB90 whole entry, looked up): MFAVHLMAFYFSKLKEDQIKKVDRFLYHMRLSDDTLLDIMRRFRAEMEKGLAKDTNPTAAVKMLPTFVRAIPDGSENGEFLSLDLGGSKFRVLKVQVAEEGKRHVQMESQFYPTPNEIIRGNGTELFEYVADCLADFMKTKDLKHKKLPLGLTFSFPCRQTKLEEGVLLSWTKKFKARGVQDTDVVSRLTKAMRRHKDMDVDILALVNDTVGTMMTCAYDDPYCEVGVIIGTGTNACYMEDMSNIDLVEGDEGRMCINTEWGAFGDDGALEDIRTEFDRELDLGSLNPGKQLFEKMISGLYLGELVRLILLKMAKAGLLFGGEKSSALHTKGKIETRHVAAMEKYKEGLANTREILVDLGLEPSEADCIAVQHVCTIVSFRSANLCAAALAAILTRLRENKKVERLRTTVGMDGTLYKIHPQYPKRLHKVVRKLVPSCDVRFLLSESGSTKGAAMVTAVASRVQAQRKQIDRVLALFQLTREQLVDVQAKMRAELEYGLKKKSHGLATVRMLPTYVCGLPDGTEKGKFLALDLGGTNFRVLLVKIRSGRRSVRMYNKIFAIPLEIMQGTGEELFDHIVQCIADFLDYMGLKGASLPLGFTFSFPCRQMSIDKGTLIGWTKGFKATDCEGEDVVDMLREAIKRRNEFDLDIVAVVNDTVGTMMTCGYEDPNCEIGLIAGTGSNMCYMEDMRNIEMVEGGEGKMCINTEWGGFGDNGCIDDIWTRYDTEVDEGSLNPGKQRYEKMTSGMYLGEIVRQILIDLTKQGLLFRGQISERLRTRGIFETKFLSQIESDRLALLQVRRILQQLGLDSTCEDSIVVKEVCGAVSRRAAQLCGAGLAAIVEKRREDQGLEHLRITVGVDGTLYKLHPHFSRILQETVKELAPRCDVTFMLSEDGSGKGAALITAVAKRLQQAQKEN
#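 test system = in-house recombinant HK5 (HKDC1) enzyme | amount = HKDC1 at 5 µg/mL | control set = DMSO-enzyme wells negative, buffer-substituted wells positive | compound = one dose of 20 µM, 1% DMSO | schedule = reaction time 90 min, room temperature, protected from light | technique = resorufin fluorescence at 613 nm | reagent = glucose with 1 mM ATP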
# G6PDH counter: inhibits Leuconostoc G6PDH, flagging false hits in G6PDH-based assays; Purified L. mesenteroides G6PDH, diaphorase/resazurin coupled fluorescence, 45 min; inhibition, % at 5 µM; 200,000 tested, 0.12% active; in the data active = inhibition above about 50%
# PfGluPho inh: PfG6PD (Plasmodium falciparum) enzyme inhibition. inhibition, % at 20 µM. PfGluPho enzyme, NADPH resazurin-diaphorase fluorescence. 350,000 tested, 0.78% active;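 active = inhibition reaching at least a set limit at 20 µM in the primary screen, cut at about 59% in these data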;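 note: 0% = DMSO wells with substrate and 100% = DMSO wells lacking glucose-6-phosphate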
# Diaphorase inh: diaphorase inhibition or chemical oxidation counter-screen | diaphorase resazurin-to-resorufin fluorescence, NADH, 16 min; bacterial (C. kluyveri) enzyme, not human | inhibition, % at 20 µM | 190,000 tested, 0.69% active | AID 1217;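 active = primary screen inhibition at 20 µM above a set limit, cut at about 50% in these data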;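 note: plate controls were DMSO with full reaction for no effect and wells lacking NADH for full effect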
#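 System: Bacterial diaphorase enzyme (C. kluyveri) | Incubation: 16-min room-temperature incubation before reading | Benchmarks: No-NADH positive control and DMSO neutral control | Measured by: Resorufin fluorescence 544/590 nm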
# PfGluPho conf: PfG6PD inhibition, single-dose confirmed; inhibition, % at 20 µM; shares compounds with PfGluPho inh; 2,400 tested, 34% active; recombinant PfGluPho, NADPH-diaphorase-resazurin fluorescence;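 active = inhibition of at least 50% at 20 µM in any single replicate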;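 note: 0% = DMSO with substrate and 100% = DMSO lacking glucose-6-phosphate substrate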
# Diaphorase 10uM: counter-screen for P. falciparum G6PD inhibitors: diaphorase inhibitors, oxidizers; 820 tested, 39% active; shares compounds with PfGluPho inh; diaphorase-coupled resazurin reduction, fluorescence, NADPH 10 uM; inhibition, % at 20 µM;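 active = average inhibition reaching 50% or more with the compound at 20 µM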;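 note: resorufin red fluorescence formed as diaphorase reduces resazurin using NADPH; 0% = DMSO with enzyme and 100% = DMSO without enzyme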
# Diaph ctr 30uM: inhibits diaphorase or oxidizes, flagging false PfG6PD hits; shares compounds with PfGluPho inh; Diaphorase/resazurin coupled assay, resorufin fluorescence, 30 uM NADPH; inhibition, % at 20 µM; 820 tested, 29% active; AID 504863;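 active = inhibition averaging 50% or more, tested at 20 µM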;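 note: 0% = DMSO with enzyme and 100% = DMSO wells lacking diaphorase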
# Starred values were filed as active, the others as inactive; . = no result shown.
SMILES,HKDC1 inhibitor,G6PDH counter,PfGluPho inh,Diaphorase inh,PfGluPho conf,others
CCN(Cc1ccccc1)C(=O)c1cc2c(OC)c(OC)c(OC)cc2[nH]1,-3,.,1,.,.,
CC1=C(C(=O)OCc2ccccc2)C(c2cccnc2)n2nnnc2N1 (centres undefined),2,13,61*,12,31,
O=C(O)COn1c(-c2ccc(Cl)cc2)nc2ccc(Cl)cc21,-4,6,60*,6,36,
CSCc1c(C(=O)Nc2ccc3c(c2)OCO3)oc2ccccc12,4,.,68*,.,3,
O=C(Nc1cccc(S(=O)(=O)NC2=NCCC2)c1)c1cn(-c2ccccc2)nc1-c1ccc(F)cc1,1,.,9,.,.,
CCOC(=O)c1sc(NC(=O)CSc2nc(C)cc(C)n2)c(C#N)c1C,4,-4,-21,17,.,
CCOc1nc2cnccc2n(CC(=O)Nc2cccc(C)c2)c1=O,-1,.,3,.,.,
Cc1cc(C)c2nc3sc(C(=O)N4CCOCC4)c(N)c3cc2c1,-2,.,65*,.,24,
O=Cc1ccc(-c2cccs2)s1,-6,.,15,.,.,
CC(=O)Nc1c(Cl)cc(Cl)c2c1Cc1cc(Cl)ccc1-2,-7,.,-7,.,.,
O=C(Nc1sc2c(c1C(=O)O)CCCCC2)c1ccccc1,16,20,80*,34,35,
COc1cc(CC(=O)OCC(=O)NC2CCCCCC2)cc(OC)c1OC,-8,.,-1,.,.,
